Assay [1] concerns Plasmodium falciparum. The assay is described as follows: Antimalarial activity against chloroquine-sensitive Plasmodium falciparum D10 after 48 hrs. It counts as functional, organism-based. Particulars: D10, 48 h; call rule not given here. The method, boiled down:
(§1)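 P. falciparum asexual culture in RPMI 1640 with glucose, HEPES, hypoxanthine, 5% Albumax, bicarbonate and gentamicin, sorbitol-synchronized at ring stage when needed. DMSO stocks serially diluted twofold in medium and added to parasitized erythrocytes at 2% hematocrit. Incubation 48 h at 37 °C under 3% O2/4% CO2/93% N2. pLDH read-out with Malstat plus NBT/PES at 620 nm. Runs in duplicate on two occasions; IC50 fitted from dose–response curves.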

Assay [2] has as its system Plasmodium falciparum. Nature of the assay: Antimalarial activity against chloroquine-resistant Plasmodium falciparum Dd2 after 48 hrs. The assay is classed as functional, organism-based. Particulars: Dd2, 48 h. The method, boiled down: as §1
Assay [3] concerns Plasmodium falciparum. Nature of the assay: Antimalarial activity against chloroquine-resistant Plasmodium falciparum W2 after 48 hrs by FACS analysis in presence of 10 % human serum. It counts as functional, organism-based. Particulars: W2, 48 h. In a few lines: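 W2 parasites grown in standard medium containing 10% human serum. Growth inhibition assay as in earlier published work, with parasite development scored by flow cytometry (FACS).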
A general note: A flow cytometer gives signals particle by particle.

Assay [4] can be described thus: Inhibition of beta-hematin formation assessed as equivalents of drug relative to hematin. It counts as functional. The method, boiled down:
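Colorimetric assay quantifying a compound's inhibition of the conversion of hematin to beta-hematin. IC50 is expressed in equivalents of compound relative to hematin.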

Each structure is given as a SMILES string.

Take `COc1cc(/C=C/C(=O)c2ccc(OC)c(OC)c2OC)ccc1OCc1cn(-c2ccnc3cc(Cl)ccc23)nn1`: the IC50 in the assay with Plasmodium falciparum [1] amounted to 0.4 µM; in the assay with Plasmodium falciparum [2], 0.4 µM; in the assay with Plasmodium falciparum [3] it was 0.6 µM; in assay [4] it was 0.2 equiv.

For `COc1cc(C(=O)/C=C/c2ccc(OC)c(OC)c2OC)ccc1OCc1cn(-c2ccnc3cc(Cl)ccc23)nn1`, the IC50 was found to be 0.3 µM in the assay on Plasmodium falciparum [1], 0.3 µM with Plasmodium falciparum [2], 0.5 µM in the assay with Plasmodium falciparum [3] and 4.1 equiv in assay [4].

Regarding `COc1cc(/C=C/C(=O)/C=C/c2ccc(OC)c(OC)c2OC)ccc1OCc1cn(-c2ccnc3cc(Cl)ccc23)nn1`, the IC50 in the assay on Plasmodium falciparum [1] is 2.5 µM; with Plasmodium falciparum [2] it was 2.1 µM; in the assay on Plasmodium falciparum [3], 18.5 µM.

Take `COc1cc(/C=C/C(=O)/C=C/c2ccc(Cl)cc2Cl)ccc1OCc1cn(-c2ccnc3cc(Cl)ccc23)nn1`: the IC50 with Plasmodium falciparum [1] was 19 µM; in the assay with Plasmodium falciparum [2] it was 16.8 µM; in the assay with Plasmodium falciparum [3], more than 20 µM.

For `COc1cc(/C=C/C(=O)/C=C/c2ccc(F)cc2)ccc1OCc1cn(-c2ccnc3cc(Cl)ccc23)nn1`, the IC50 in the assay with Plasmodium falciparum [1] was 9.4 µM; with Plasmodium falciparum [2], 9.3 µM; in the assay with Plasmodium falciparum [3], more than 20 µM.

For `COc1cc(/C=C/C(=O)/C=C/c2ccc(F)cc2F)ccc1OCc1cn(-c2ccnc3cc(Cl)ccc23)nn1`, the IC50 is 10.2 µM with Plasmodium falciparum [1], 6.5 µM in the assay with Plasmodium falciparum [2] and more than 20 µM with Plasmodium falciparum [3].

In the case of `COc1ccc(C(=O)/C=C/c2ccc(OCc3cn(-c4ccnc5cc(Cl)ccc45)nn3)c(OC)c2)c(OC)c1`, the IC50 was determined as 0.04 µM in the assay on Plasmodium falciparum [1], 0.07 µM in the assay on Plasmodium falciparum [2], 0.09 µM in the assay on Plasmodium falciparum [3] and 1.6 equiv in assay [4].

Consider `COc1ccc(/C=C/C(=O)c2ccc(OCc3cn(-c4ccnc5cc(Cl)ccc45)nn3)c(OC)c2)c(OC)c1`, for which the IC50 with Plasmodium falciparum [1] is 5.2 µM; in the assay with Plasmodium falciparum [2], 11.7 µM; with Plasmodium falciparum [3], 6.6 µM; in assay [4], “Not Active”.

As for `COc1cc(C(=O)/C=C/c2ccc(F)cc2)ccc1OCc1cn(-c2ccnc3cc(Cl)ccc23)nn1`, the IC50 with Plasmodium falciparum [1] is 7.4 µM; in the assay on Plasmodium falciparum [2] it was 1.6 µM; in the assay with Plasmodium falciparum [3], 6.9 µM; in assay [4], 4.8 equiv.

Take `COc1cc(C(=O)/C=C/c2ccc(F)cc2F)ccc1OCc1cn(-c2ccnc3cc(Cl)ccc23)nn1`: the IC50 in the assay on Plasmodium falciparum [1] amounted to 4.1 µM; in the assay with Plasmodium falciparum [2], 2.1 µM; in the assay on Plasmodium falciparum [3] it was 10.6 µM; in assay [4], 1.6 equiv.

As for `C#CCOc1ccc(/C=C/C(=O)c2ccc(OC)cc2OC)cc1OC`, the figures for the IC50 (with Plasmodium falciparum [2]; in assay [4]) were 4.3 µM and 0.5 equiv, respectively.

Turning to `CCN(CC)CCCC(C)Nc1ccnc2cc(Cl)ccc12` (configuration not stated) [CHLOROQUINE], in assay [4], the IC50 stood at 1.91 equiv.

`Cc1cn([C@H]2C[C@H](N=[N+]=[N-])[C@@H](CO)O2)c(=O)[nH]c1=O` [ZIDOVUDINE]: the IC50 with Plasmodium falciparum [1], with Plasmodium falciparum [2] and with Plasmodium falciparum [3] was more than 20 µM each time.

(Values after ChEMBL document CHEMBL1287748, “Design, synthesis and in vitro antimalarial evaluation of triazole-linked chalcone and dienone hybrid compounds” (Bioorg Med Chem, 2010).)
